# Laboratory results as given in ChEMBL document CHEMBL4400518, “Synthesis, antimicrobial and cytotoxic activities, and molecular docking studies of N-arylsulfonylindoles containing an aminoguanidine, a semicarbazide, and a thiosemicarbazide moiety” (Eur J Med Chem, 2019).
# How the values were obtained:
# Staphylococcus aureus [1] = experiment: Antibacterial activity against Staphylococcus aureus CMCC(B) 26003 measured after 24 hrs by ELISA; format: functional; conditions: CMCC(B) 26003, 24 h
# In short: (§1)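 Broth microdilution MIC. Mid-log bacteria in MHB or TSB diluted 1000-fold, inoculated at 10^5 CFU/mL. Compounds added from DMSO stocks; final DMSO at most 0.05%. Incubation 24 h at 37 °C. Growth read as absorbance at 630 nm. MIC taken as the lowest concentration giving complete growth inhibition. Three independent experiments.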
# Staphylococcus aureus [2] = experiment: Antibacterial activity against Staphylococcus aureus CMCC 25923 measured after 24 hrs by ELISA; format: functional; conditions: CMCC 25923, 24 h; in short: as §1
# Streptococcus pyogenes = experiment: Antibacterial activity against Streptococcus pyogenes CMCC 32067 measured after 24 hrs by ELISA; format: functional; conditions: CMCC 32067, 24 h; in short: as §1
# Streptococcus pneumoniae = experiment: Antibacterial activity against Streptococcus pneumoniae CMCC 31968 measured after 24 hrs by ELISA; format: functional; conditions: CMCC 31968, 24 h
# Enterococcus faecalis = experiment: Antibacterial activity against Enterococcus faecalis CMCC 29212 measured after 24 hrs by ELISA; format: functional; conditions: CMCC 29212, 24 h; in short: as §1
# Bacillus subtilis = experiment: Antibacterial activity against Bacillus subtilis CMCC 63501 measured after 24 hrs by ELISA; format: functional; conditions: CMCC 63501, 24 h; in short: as §1
# Escherichia coli [3] = experiment: Antibacterial activity against Escherichia coli CMCC 25922 measured after 24 hrs by ELISA; format: functional; conditions: CMCC 25922, 24 h; in short: as §1
# Escherichia coli [4] = experiment: Antibacterial activity against Escherichia coli CMCC 44568 measured after 24 hrs by ELISA; format: functional; conditions: CMCC 44568, 24 h; in short: as §1
# Pseudomonas aeruginosa [5] = experiment: Antibacterial activity against Pseudomonas aeruginosa CMCC 27853 measured after 24 hrs by ELISA; format: functional; conditions: CMCC 27853, 24 h; in short: as §1
# Pseudomonas aeruginosa [6] = experiment: Antibacterial activity against Pseudomonas aeruginosa CMCC 10104 measured after 24 hrs by ELISA; format: functional; conditions: CMCC 10104, 24 h; in short: as §1
# Staphylococcus aureus [7] = experiment: Antibacterial activity against methicillin-resistant Staphylococcus aureus ATCC 43300 measured after 24 hrs by ELISA; format: functional; conditions: ATCC 43300, 24 h
# In short: (§2)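 Broth serial dilution MIC. Mid-log bacteria in Mueller-Hinton or Tryptone Soya broth, diluted 1000-fold and inoculated at 10^5 CFU/mL. Compounds from DMSO stock, final DMSO ≤0.05%. Incubated 24 h at 37 °C; growth read as absorbance at 630 nm. MIC is the lowest concentration giving complete growth inhibition. Three independent experiments.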
# Staphylococcus aureus [8] = experiment: Antibacterial activity against methicillin-resistant Staphylococcus aureus ATCC 33591 measured after 24 hrs by ELISA; format: functional; conditions: ATCC 33591, 24 h; in short: as §2
# Escherichia coli [9] = experiment: Antibacterial activity against multidrug-resistant Escherichia coli ATCC BAA-196 measured after 24 hrs by ELISA; format: functional; conditions: ATCC BAA-196, 24 h; in short: as §2
# Pseudomonas aeruginosa [10] = experiment: Antibacterial activity against multidrug-resistant Pseudomonas aeruginosa ATCC BAA-2111 measured after 24 hrs by ELISA; format: functional; conditions: ATCC BAA-2111, 24 h; in short: as §2
# [11] = Cytotoxicity against human A590 cells measured after 48 hrs by CCK8 assay; format: functional, cell-based
# In short: (§3)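 Cells kept in DMEM with 10% FBS and penicillin-streptomycin at 37 °C, 5% CO2. About 1×10^4 cells per well attached for 24 h, then exposed for 48 h to 0.3, 1, 3, 10, 30 and 100 µmol/L of compound, in triplicate wells. CCK-8 added for 3 h, OD read at 450 nm. IC50 is the concentration inhibiting growth by 50%.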
# SGC-7901 = experiment: Cytotoxicity against human SGC7901 cells measured after 48 hrs by CCK8 assay; format: functional, cell-based; conditions: SGC-7901, 48 h; in short: as §3
# HEK-293T = experiment: Cytotoxicity against HEK293T cells measured after 48 hrs by CCK8 assay; format: cell-based; conditions: Homo sapiens; in short: as §3
# [12] = Selectivity index, ratio of IC50 for HEK293T cells to MIC for Staphylococcus aureus CMCC(B) 26003; format: toxicity; conditions: human, read-out: Selectivity Index
# [13] = Selectivity index, ratio of IC50 for HEK293T cells to MIC for Staphylococcus aureus CMCC 25923; format: toxicity; conditions: human, read-out: Selectivity Index
# [14] = Selectivity index, ratio of IC50 for HEK293T cells to MIC for Streptococcus pyogenes CMCC 32067; format: toxicity; conditions: human, read-out: Selectivity Index
# [15] = Selectivity index, ratio of IC50 for HEK293T cells to MIC for Streptococcus pneumoniae CMCC 31968; format: toxicity; conditions: human, read-out: Selectivity Index
# [16] = Selectivity index, ratio of IC50 for HEK293T cells to MIC for Enterococcus faecalis CMCC 29212; format: toxicity; conditions: human, read-out: Selectivity Index
# [17] = Selectivity index, ratio of IC50 for HEK293T cells to MIC for Bacillus subtilis CMCC 63501; format: toxicity; conditions: human, read-out: Selectivity Index
# [18] = Selectivity index, ratio of IC50 for HEK293T cells to MIC for Escherichia coli CMCC 25922; format: toxicity; conditions: human, read-out: Selectivity Index
# [19] = Selectivity index, ratio of IC50 for HEK293T cells to MIC for Escherichia coli CMCC 44568; format: toxicity; conditions: human, read-out: Selectivity Index
# [20] = Selectivity index, ratio of IC50 for HEK293T cells to MIC for Pseudomonas aeruginosa CMCC 27853; format: toxicity; conditions: human, read-out: Selectivity Index
# [21] = Selectivity index, ratio of IC50 for HEK293T cells to MIC for Pseudomonas aeruginosa CMCC 10104; format: toxicity; conditions: human, read-out: Selectivity Index
# [22] = Selectivity index, ratio of IC50 for HEK293T cells to MIC for methicillin-resistant Staphylococcus aureus ATCC 43300; format: toxicity; conditions: human, read-out: Selectivity Index
# [23] = Selectivity index, ratio of IC50 for HEK293T cells to MIC for methicillin-resistant Staphylococcus aureus ATCC 33591; format: toxicity; conditions: human, read-out: Selectivity Index
# [24] = Selectivity index, ratio of IC50 for HEK293T cells to MIC for multidrug-resistant Escherichia coli ATCC BAA-196; format: toxicity; conditions: human, read-out: Selectivity Index
# [25] = Selectivity index, ratio of IC50 for HEK293T cells to MIC for multidrug-resistant Pseudomonas aeruginosa ATCC BAA-2111; format: toxicity; conditions: human, read-out: Selectivity Index
Compound,MIC (Staphylococcus aureus [1]) [µM],MIC (Staphylococcus aureus [2]) [µM],MIC (Streptococcus pyogenes) [µM],MIC (Streptococcus pneumoniae) [µM],MIC (Enterococcus faecalis) [µM],MIC (Bacillus subtilis) [µM],MIC (Escherichia coli [3]) [µM],MIC (Escherichia coli [4]) [µM],MIC (Pseudomonas aeruginosa [5]) [µM],MIC (Pseudomonas aeruginosa [6]) [µM],MIC (Staphylococcus aureus [7]) [µM],MIC (Staphylococcus aureus [8]) [µM],MIC (Escherichia coli [9]) [µM],MIC (Pseudomonas aeruginosa [10]) [µM],also measured
Cc1ccc(S(=O)(=O)n2cc(/C=N\NC(=N)N)c3cc(Br)ccc32)cc1,2.31,2.31,> 296,> 296,9.24,2.31,9.24,2.31,> 296,> 296,1.15,1.15,1.15,> 73.9,IC50 [11]: 15.1 µM; IC50 (SGC-7901): 4 µM; IC50 (HEK-293T): 73.5 µM; selectivity ratio [12]: 31.8; selectivity ratio [13]: 31.8; selectivity ratio [14]: < 0.24; selectivity ratio [15]: < 0.25; selectivity ratio [16]: 7.95; selectivity ratio [17]: 31.8; selectivity ratio [18]: 7.95; selectivity ratio [19]: 31.8; selectivity ratio [20]: < 0.25; selectivity ratio [21]: < 0.25; selectivity ratio [22]: 63.9; selectivity ratio [23]: 63.9; selectivity ratio [24]: 63.9; selectivity ratio [25]: < 0.99
COc1c(N2CCNC(C)C2)c(F)cc2c(=O)c(C(=O)O)cn(C3CC3)c12 (centres undefined) [GATIFLOXACIN],0.33,0.33,> 341,> 341,2.67,5.33,0.33,0.33,5.33,5.33,1.33,0.67,1.33,2.66,
COc1c(N2C[C@@H]3CCCN[C@@H]3C2)c(F)cc2c(=O)c(C(=O)O)cn(C3CC3)c12 [MOXIFLOXACIN],0.31,0.31,> 319,> 319,,,0.31,0.31,,9.98,1.25,0.62,1.25,,
Cc1onc(-c2ccccc2)c1C(=O)N[C@@H]1C(=O)N2[C@@H]1SC(C)(C)[C@@H]2C(=O)O [OXACILLIN],0.31,0.31,> 319,> 319,319,> 319,319,> 319,> 319,> 319,160,19.9,,,
CC1(C)S[C@@H]2[C@H](NC(=O)Cc3ccccc3)C(=O)N2[C@H]1C(=O)O [PENICILLIN G],0.37,0.37,> 383,> 383,383,383,383,> 383,> 383,95.8,95.8,> 95.8,,,
